The record followed here is PubChem BioAssay AID493157 (Broad Institute, 2011).

The nature of assay [1]: single-agent antifungal toxicity on Candida – CaCi-2 strain, Alamar Blue, dry powder, set 8, counter-screen for antifungal drug resistance project, dose response (AID 493157). To be noted: C. albicans CaCi-2 growth without fluconazole, Alamar Blue, 48 h. The gist of the method:
(§1)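 System: C. albicans CaCi-2 resistant isolate, fluconazole omitted. Quantity: inoculum OD600 0.00015. Medium: defined RPMI medium, MOPS, glucose, uridine. Doses: pinned compound alone. Schedule: 48 h static growth, 37 °C, 2 h room-temperature dye. Signal: Alamar Blue fluorescence, 544/590 nm. Read-out: yeast growth via fluorescence.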

Assay [2] has as its system C. albicans CaCi-2 (fluconazole-resistant clinical isolate) growth without fluconazole, Alamar Blue, 48 h. The assay is described as above. The gist of the method:
as §1

Calls of active or inactive are those of the source.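 Rule for the calls: active = growth-lowering compounds whose AC50 is at most ten times the top tested dose; inconclusive = flat curve with moderate signal loss, or a poor fit; inactive = the rest.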

Consider `COC(=O)Cn1nc(-c2ccccc2)c2ccccc21`, for which the max activity in assay [1] (at 12 µM) is 35.4% (inactive).

What is called AC50 is the concentration giving half of the maximal activity seen. On to `O=C(Cn1nc(-c2ccccc2)c2ccccc21)OC1CCC1`, for which the AC50 in assay [2] is > 26 µM (inactive).

Take `COC(=O)Cn1nc(-c2ccc(F)cc2)c2ccccc21`: in assay [1] (at 3 µM), the max activity is -27% (inactive).

For the molecule `COC(=O)Cn1nc(-c2cccc(F)c2)c2ccccc21`, the max activity in assay [1] (at 0.8 µM) is -22.1% (inactive).

As for `COC(=O)Cn1ncc2ccccc21`, in assay [1] (at 26 µM), the max activity is -25.4% (inactive).

Consider `O=C(Cn1c2ccccc2c2ccncc21)N1CCCCC1`, for which the max activity in assay [1] (at 6 µM) was -15.9% (inactive).

In the case of `COC(=O)Cn1nc(-c2ccccc2)c2cccc(C(F)(F)F)c21`, the max activity in assay [1] (at 0.1 µM) is -21.2% (inactive).

For the molecule `O=C1OCCC1n1nc(-c2ccccc2)c2ccccc21` (centres undefined), the max activity in assay [1] (at 0.195 µM) was -31.5% (inactive).

On to `CCCCn1nc(-c2ccccc2)c2ccccc21`, for which the max activity in assay [1] (at 26 µM) is 28% (inactive).

On to `O=C(Cn1c2ccccc2c2nc3n(c(=O)c21)CCS3)N1CCCCC1`, for which, in assay [1] (at 0.1 µM), the max activity is -24.6% (inactive).

As to `CCN(CC)C(=O)Cn1c2ccc(F)cc2c2nc3n(c(=O)c21)CCS3`, in assay [1] (at 0.38 µM), the max activity is -28.9% (inactive).

In the case of `O=C(Cn1c2ccccc2c2nc3n(c(=O)c21)CCS3)N1CCOCC1`, the max activity in assay [1] (at 0.8 µM) was -18.5% (inactive).

As to `COC(=O)Cn1nc(-c2ccccc2)c2ccc(C(F)(F)F)cc21`, in assay [1] (at 0.1 µM), the max activity was -34% (inactive).

As to `COc1ccc(-c2n[nH]c3ccccc23)cc1`, in assay [1] (at 6 µM), the max activity is -32.5% (inactive).

Turning to `O=C(Cn1c2ccc(F)cc2c2nc3n(c(=O)c21)CCS3)N1CCCCC1`, in assay [1] (at 26 µM), the max activity was 27.4% (inactive).

Regarding `COC(=O)Cn1nc(I)c2ccccc21`, in assay [1] (at 1.6 µM), the max activity is -30.3% (inactive).

For `CCC(=O)Cn1nc(-c2ccccc2)c2ccccc21`, the max activity in assay [1] (at 0.8 µM) is -10.2% (inactive).

Take `COC(=O)CCCn1nc(-c2ccccc2)c2ccccc21`: the max activity in assay [1] (at 1.6 µM) is -17.6% (inactive).

Consider `COC(=O)Cn1nc(-c2ccccc2C)c2ccccc21`, for which the max activity in assay [1] (at 26 µM) was 1.36% (inactive).

With `O=C(Cn1c2ccc(F)cc2c2nc3n(c(=O)c21)CCS3)N1CCCCCC1`, the max activity in assay [1] (at 26 µM) was 13.5% (inactive).

Regarding `COC(=O)Cn1nc(-c2ccc(C#N)cc2)c2ccccc21`, the max activity in assay [1] (at 26 µM) was -38.6% (inactive).

Regarding `O=C(O)Cn1nc(-c2ccccc2)c2ccccc21`, in assay [1] (at 6 µM), the max activity was 18.6% (inactive).

For the molecule `FC(F)(F)c1ccc(-c2n[nH]c3ccccc23)cc1`, the max activity in assay [1] (at 0.195 µM) was -25.6% (inactive).

On to `O=C(Cn1c2ccc(F)cc2c2nc3n(c(=O)c21)CCS3)N1CCCC1`, for which, in assay [1] (at 0.1 µM), the max activity is -25.8% (inactive).

For `CCN(CC)C(=O)Cn1c2ccccc2c2nc3n(c(=O)c21)CCS3`, the max activity in assay [1] (at 0.38 µM) was -31.2% (inactive).

Regarding `CC1CCN(C(=O)Cn2c3ccccc3c3nc4n(c(=O)c32)CCS4)CC1`, the max activity in assay [1] (at 12 µM) was -29.8% (inactive).

For the molecule `COC(=O)Cn1c(-c2ccccc2)nc2ccccc21`, the max activity in assay [1] (at 6 µM) was 19.2% (inactive).

With `COC(=O)C(C)(C)n1nc(-c2ccccc2)c2ccccc21`, the max activity in assay [1] (at 0.1 µM) is -31.3% (inactive).

Turning to `O=C(Cn1c2ccccc2c2nc3n(c(=O)c21)CCS3)N1CCCC1`, the max activity in assay [1] (at 12 µM) was 17.2% (inactive).
